The species entered for one assay is Sus scrofa. Description: Inhibition of porcine kidney tissue non-specific alkaline phosphatase assessed as residual enzyme activity at 0.4 mM in presence of 4% DMSO at pH 10.4 at 37 degC relative to untreated control.
In assay [1] the target is Intestinal-type alkaline phosphatase (Bos taurus) (UniProt P19111). Description: Inhibition of bovine intestinal alkaline phosphatase assessed as residual enzyme activity at 0.1 mM in presence of 1% DMSO at pH 10.4 at 37 degC relative to untreated control. An outline of the steps:
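Screening in 25 mM piperazine, 25 mM glycylglycine, 5 mM MgCl2, 5 µM ZnCl2, pH 10.4, 37 °C. BIAP (0.1–0.3 µg/mL) preincubated 10 min with 0.1 mM compound (final DMSO 1% v/v), no substrate. Reaction started with 0.05 mM pNPP; read at 420 nm (ε 18.6 cm⁻¹ mM⁻¹). Activity given relative to inhibitor-free control; sample-to-sample error 5%.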

Sequence of Intestinal-type alkaline phosphatase (Bos taurus) (P19111 20-506 limits assumed): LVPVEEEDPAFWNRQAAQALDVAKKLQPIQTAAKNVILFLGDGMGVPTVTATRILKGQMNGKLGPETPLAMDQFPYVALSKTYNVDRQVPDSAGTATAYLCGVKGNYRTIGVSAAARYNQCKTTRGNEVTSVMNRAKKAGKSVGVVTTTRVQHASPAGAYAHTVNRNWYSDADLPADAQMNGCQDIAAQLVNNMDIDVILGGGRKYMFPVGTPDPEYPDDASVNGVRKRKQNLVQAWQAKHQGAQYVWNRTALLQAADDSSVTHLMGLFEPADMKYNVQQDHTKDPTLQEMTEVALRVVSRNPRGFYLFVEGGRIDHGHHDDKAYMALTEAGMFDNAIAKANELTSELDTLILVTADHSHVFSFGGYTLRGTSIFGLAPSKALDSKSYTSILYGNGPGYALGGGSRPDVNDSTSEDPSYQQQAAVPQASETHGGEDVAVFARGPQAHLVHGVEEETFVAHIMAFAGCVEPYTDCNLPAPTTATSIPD

Consider `COc1ccc(-c2sc3ccccc3c2C(=O)c2ccccc2)c([N+](=O)[O-])c1`, for which the Activity in the assay listed under Sus scrofa was 97%; in assay [1], 114%.

For the compound `N#Cc1ccccc1-c1sc2ccccc2c1Oc1ccc(Cl)cc1`, the Activity in the assay filed under Sus scrofa was 79%; in assay [1], 101%.

For `O=[N+]([O-])c1ccccc1-c1cc2ccccc2s1`, the Activity in the assay filed under Sus scrofa is 86%; in assay [1], 121%.

Consider `O=Cc1csc2ccccc12`, for which the Activity in the assay filed under Sus scrofa was found to be 85%; in assay [1], 120%.

On to `NCc1c(-c2cccnc2)sc2ccccc12`, for which the Activity in the assay listed under Sus scrofa is 111%; in assay [1], 105%.

For the compound `[O-][s+]1cc(N2CCCCC2)c2ccccc21` (stereo not drawn), the Activity in the assay listed under Sus scrofa is 101%; in assay [1] it was 110%.

For the compound `N#Cc1ccccc1-c1sc2ccccc2c1N1CCCCC1`, the Activity in the assay filed under Sus scrofa worked out at 100%; in assay [1] it was 99%.

`COc1ccc(C(=O)c2c(-c3ccc(OC)cc3[N+](=O)[O-])sc3ccccc23)cc1`: the Activity in the assay filed under Sus scrofa is 100%; in assay [1] it was 95%.

Take `Nc1ccccc1-c1cc2ccccc2s1`: the results for the Activity (in the assay listed under Sus scrofa; in assay [1]) were 70% and 93%, respectively.

Consider `O=Cc1c(-c2ccccc2[N+](=O)[O-])sc2ccccc12`, for which the Activity in the assay filed under Sus scrofa came out at 78%; in assay [1], 116%.

For `O=Cc1ccc(Oc2csc3ccccc23)cc1`, the Activity in assay [1] was 9%.

As for `O=Cc1c(-c2ccc(C(F)(F)F)cc2)sc2ccccc12`, the Activity is 80% in the assay listed under Sus scrofa and 30% in assay [1].

`FC(F)(F)COc1sc2ccccc2c1-c1cccnc1`: the Activity in the assay filed under Sus scrofa was 97%; in assay [1] it was 102%.

As to `COC(=O)C(Cc1c(-c2ccc(C#N)cc2)sc2ccccc12)NCc1ccccc1` (stereo not drawn), in assay [1], the Activity amounted to 115%.

As for `c1ccc(Oc2c(-c3ccccc3)sc3ccccc23)cc1`, the Activity in the assay listed under Sus scrofa came to 91%; in assay [1], 104%.

On to `COc1ccc(C(=O)c2c(-c3ccccc3[N+](=O)[O-])sc3ccccc23)cc1`, for which the Activity in the assay listed under Sus scrofa came out at 101%; in assay [1] it was 107%.

For `N#Cc1ccc(-c2sc3ccccc3c2C=O)cc1`, the Activity in the assay filed under Sus scrofa amounted to 105%; in assay [1], 92%.

With `COc1cccc(C(=O)c2c(-c3ccccc3[N+](=O)[O-])sc3ccccc23)c1`, the Activity in the assay listed under Sus scrofa amounted to 96%; in assay [1], 98%.

In the case of `COc1ccc(-c2sc3ccccc3c2CN)c(N)c1`, the Activity (in the assay listed under Sus scrofa; in assay [1]) was 103% throughout.

Regarding `COc1cc(-c2sc3ccccc3c2C#N)cc(OC)c1OC`, the Activity in the assay filed under Sus scrofa was 91%; in assay [1], 88%.

Consider `COc1ccc(C(=O)c2csc3ccccc23)cc1`, for which the Activity in the assay listed under Sus scrofa worked out at 96%; in assay [1] it was 40%.

Turning to `COc1c(-c2ccc3ccccc3c2)sc2ccccc12`, in assay [1], the Activity was found to be 102%.

For the compound `COc1ccc(Oc2c(-c3ccccc3C#N)sc3ccccc23)c(OC)c1OC`, the Activity in the assay listed under Sus scrofa came to 106%; in assay [1], 121%.

With `COc1ccc(-c2sc3ccccc3c2C(=O)c2cc(OC)c(OC)c(OC)c2)c([N+](=O)[O-])c1`, the Activity in the assay filed under Sus scrofa came out at 92%; in assay [1] it was 124%.

As for `N#Cc1c(-c2cccnc2)sc2ccccc12`, the Activity in assay [1] came to 106%.

As for `COC(=O)C(Cc1c(-c2ccc(C(F)(F)F)cc2)sc2ccccc12)NCc1ccccc1` (stereo not drawn), in assay [1], the Activity is 63%.

Turning to `c1ccc(-c2sc3ccccc3c2N2CCCCC2)cc1`, the Activity in the assay filed under Sus scrofa is 81%; in assay [1], 99%.

With `COc1c(-c2cnc3ccccc3c2)sc2ccccc12`, the Activity in the assay filed under Sus scrofa was found to be 86%; in assay [1], 64%.

As for `N#Cc1ccc(Oc2c[s+]([O-])c3ccccc23)cc1` (stereo not drawn), the Activity in the assay listed under Sus scrofa came to 67%; in assay [1], 106%.

Consider `O=Cc1c(-c2ccccc2Cl)sc2ccccc12`, for which the values for the Activity (in the assay listed under Sus scrofa; in assay [1]) were 97% and 63%, respectively.

Consider `COc1ccc(-c2sc3ccccc3c2CN)c(OC)c1OC`, for which the Activity in the assay listed under Sus scrofa came to 94%; in assay [1], 142%.

Turning to `COc1c(-c2ccccn2)sc2ccccc12`, the Activity in the assay filed under Sus scrofa is 90%; in assay [1], 99%.

As for `Clc1ccc(Oc2csc3ccccc23)cc1`, the Activity in the assay listed under Sus scrofa worked out at 94%; in assay [1], 107%.

Take `COC(=O)/C(=C\c1c(-c2ccc(C#N)cc2)sc2ccccc12)NCc1ccccc1`: the Activity in assay [1] amounted to 108%.

Regarding `N#Cc1ccccc1-c1c(OCC(F)(F)F)sc2ccccc12`, the figures for the Activity (in the assay listed under Sus scrofa; in assay [1]) were 87% and 101%, respectively.

Consider `N#Cc1ccc(Oc2c(-c3ccccc3C#N)sc3ccccc23)cc1`, for which the Activity in the assay listed under Sus scrofa is 97%; in assay [1], 82%.

Take `COc1ccc(-c2csc3ccccc23)cc1`: the Activity in assay [1] turned out to be 100%.

As to `N#Cc1ccc(Oc2csc3ccccc23)cc1`, the Activity in the assay filed under Sus scrofa is 85%; in assay [1], 87%.

As for `O=Cc1c(-c2cnc3ccccc3c2)sc2ccccc12`, the Activity in assay [1] is 110%.

`COc1ccc(C(=O)c2c(-c3ccc(OC)cc3)sc3ccccc23)cc1`: the figures for the Activity (in the assay filed under Sus scrofa; in assay [1]) were 108% and 70%, respectively.

Turning to `O=Cc1c(-c2cccc(Cl)c2)sc2ccccc12`, the figures for the Activity (in the assay listed under Sus scrofa; in assay [1]) were 95% and 62%, respectively.

Take `N#Cc1c(-c2ccc3ccccc3c2)sc2ccccc12`: the Activity came to 99% in the assay listed under Sus scrofa and 18% in assay [1].

In the case of `CC(C)(C)c1ccc(Oc2csc3ccccc23)cc1`, the Activity came to 100% in the assay filed under Sus scrofa and 113% in assay [1].

With `N#Cc1ccccc1-c1sc2ccccc2c1C=O`, the Activity in the assay listed under Sus scrofa was 79%; in assay [1] it was 110%.

For the compound `COc1c(-c2ccccc2C)sc2ccccc12`, the figures for the Activity (in the assay filed under Sus scrofa; in assay [1]) were 96% and 73%, respectively.

Take `Cc1ccccc1-c1sc2ccccc2c1C#N`: the values for the Activity (in the assay filed under Sus scrofa; in assay [1]) were 85% and 5%, respectively.

With `COc1ccc(-c2sc3ccccc3c2C=O)cc1`, the Activity worked out at 99% in the assay filed under Sus scrofa and 37% in assay [1].

For `[O-][s+]1cc(Oc2ccccc2)c2ccccc21` (stereo not drawn), the figures for the Activity (in the assay filed under Sus scrofa; in assay [1]) were 104% and 102%, respectively.

Take `NCc1ccc(Oc2csc3ccccc23)cc1`: the Activity came out at 83% in the assay filed under Sus scrofa and 105% in assay [1].

With `N#Cc1csc2ccccc12`, the Activity (in the assay listed under Sus scrofa; in assay [1]) was 92% throughout.

Turning to `Ic1cc2ccccc2s1`, the Activity in the assay filed under Sus scrofa was found to be 54%; in assay [1] it was 41%.

Turning to `c1ccc(-c2cc3ccccc3s2)nc1`, the Activity in the assay listed under Sus scrofa came out at 94%; in assay [1] it was 119%.

For `N#Cc1c(-c2ccccc2)sc2ccccc12`, in assay [1], the Activity was determined as 76%.

Regarding `NCc1c(-c2ccccc2)sc2ccccc12`, the Activity came out at 76% in the assay filed under Sus scrofa and 148% in assay [1].

As for `Fc1ccc(Oc2csc3ccccc23)cc1`, the Activity came out at 78% in the assay filed under Sus scrofa and 104% in assay [1].

For `N#Cc1ccccc1-c1sc2ccccc2c1C(=O)c1ccccc1`, the Activity in the assay listed under Sus scrofa amounted to 92%; in assay [1], 91%.

As for `COc1ccc(Oc2c(-c3ccccc3C#N)sc3ccccc23)cc1`, the Activity in the assay filed under Sus scrofa was 98%; in assay [1], 106%.

Take `FC(F)(F)Cc1c(-c2cccnc2)sc2ccccc12`: the Activity in the assay listed under Sus scrofa came out at 84%; in assay [1] it was 122%.

Regarding `COc1cccc(C(=O)c2c(-c3ccc(OC)cc3[N+](=O)[O-])sc3ccccc23)c1`, the results for the Activity (in the assay filed under Sus scrofa; in assay [1]) were 100% and 116%, respectively.

As to `O=Cc1c(-c2ccc(Cl)cc2)sc2ccccc12`, the Activity in assay [1] was 9%.

Regarding `COc1c(-c2ccccc2)sc2ccccc12`, the results for the Activity (in the assay listed under Sus scrofa; in assay [1]) were 87% and 80%, respectively.

`COc1c(-c2cccnc2)sc2ccccc12`: the values for the Activity (in the assay listed under Sus scrofa; in assay [1]) were 44% and 112%, respectively.

For the compound `N#Cc1c(-c2ccccn2)sc2ccccc12`, in assay [1], the Activity came out at 94%.

Regarding `COc1ccc(Oc2c[s+]([O-])c3ccccc23)cc1` (stereo not drawn), the Activity in the assay filed under Sus scrofa worked out at 100%; in assay [1] it was 107%.

For `c1ccc2c(N3CCCCC3)csc2c1`, the Activity came to 80% in the assay listed under Sus scrofa and 92% in assay [1].

As for `COc1ccc(Oc2csc3ccccc23)cc1`, the Activity in the assay filed under Sus scrofa is 82%; in assay [1] it was 96%.

On to `COc1c(-c2ccccc2C#N)sc2ccccc12`, for which the Activity in the assay filed under Sus scrofa came to 79%; in assay [1], 57%.

With `N#Cc1c(-c2cnc3ccccc3c2)sc2ccccc12`, the Activity in assay [1] worked out at 95%.

With `c1ccc(Oc2csc3ccccc23)cc1`, the Activity in the assay listed under Sus scrofa was 89%; in assay [1], 104%.

Take `N#Cc1ccccc1-c1sc2ccccc2c1N1CCOCC1`: the Activity in the assay filed under Sus scrofa turned out to be 93%; in assay [1], 107%.

In the case of `COc1ccc(-c2cc3ccccc3s2)c([N+](=O)[O-])c1`, the Activity in the assay filed under Sus scrofa was determined as 96%; in assay [1] it was 99%.

`CN1CCN(c2c[s+]([O-])c3ccccc23)CC1` (stereo not drawn): the Activity in the assay listed under Sus scrofa amounted to 95%; in assay [1] it was 102%.

With `COc1cc(Oc2c[s+]([O-])c3ccccc23)cc(OC)c1OC` (stereo not drawn), the results for the Activity (in the assay listed under Sus scrofa; in assay [1]) were 101% and 127%, respectively.

In the case of `COc1ccc(-c2sc3ccccc3c2C(=O)c2ccccc2OC)c([N+](=O)[O-])c1`, the Activity in the assay listed under Sus scrofa is 111%; in assay [1] it was 117%.

With `N#Cc1ccccc1-c1sc2ccccc2c1C#N`, the Activity in assay [1] was 90%.

For `N#Cc1c(-c2ccc(Cl)cc2)sc2ccccc12`, the Activity in assay [1] was 69%.

With `N#Cc1c(-c2cccc(Cl)c2)sc2ccccc12`, the Activity in assay [1] turned out to be 115%.

On to `N#Cc1sc2ccccc2c1-c1cccnc1`, for which the Activity in assay [1] is 120%.

Turning to `COc1cccc(-c2sc3ccccc3c2C#N)c1`, the Activity in assay [1] was 97%.

For `N#Cc1sc2ccccc2c1-c1ccc(C(F)(F)F)cc1`, the Activity in assay [1] was 115%.

Turning to `COc1ccc(-c2sc3ccccc3c2C#N)cc1`, in assay [1], the Activity was 94%.
